Test results published in ChEMBL document CHEMBL3853360, “Combined Interactions with I1-, I2-Imidazoline Binding Sites and α2-Adrenoceptors To Manage Opioid Addiction” (ACS Med Chem Lett, 2016).

Tests used:
[1] = Reduction in morphine dependence expression in CD1 mouse assessed as inhibition of naloxone-precipitated jumping at 10 mg/kg, ip administered acutely 15 mins prior to naloxone challenge relative to control; format: functional, organism-based
[2] = Reduction in morphine dependence expression in CD1 mouse assessed as inhibition of naloxone-precipitated forepaw tremor frequency at 5 mg/kg, ip administered acutely 15 mins prior to naloxone challenge relative to control; format: functional, organism-based
[3] = system: Mus musculus; experiment: Reduction in morphine dependence acquisition in CD1 mouse assessed as inhibition of naloxone-precipitated forepaw tremor frequency at 5 to 10 mg/kg, ip administered 15 mins prior to each morphine challenge relative to control; format: functional
How it was run: (§1)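 Mice received i.p. test compound (5 or 10 mg/kg) 15 min before each of repeated morphine injections, with vehicle and morphine-only controls. Withdrawal was then precipitated with naloxone. Jumping frequency and somatic signs (rearing, forepaw tremor, teeth chattering; summed frequency) were scored and compared with the morphine group. Data are mean ± SEM of 6–10 animals.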

[4] = Reduction in morphine dependence expression in CD1 mouse assessed as inhibition of naloxone-precipitated teeth chattering frequency at 10 mg/kg, ip administered acutely 15 mins prior to naloxone challenge relative to control; format: functional, organism-based
[5] = Displacement of [3H]-2-BFI from I2 receptor imidazoline binding site in Sprague-Dawley rat brain membranes after 30 mins by liquid scintillation counting; format: cell membranes, Membrane
How it was run: (§2)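 Radioligand competition binding with pKi determined by displacement. I1 sites: [125I]-p-iodoclonidine on rat kidney membranes. I2 sites: [3H]-2-BFI on rat brain membranes. α2-ARs: [3H]-RX821002 on rat brain membranes.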

[6] = biological target: T1, Alpha-2C adrenergic receptor (Homo sapiens, UniProt P18825); experiment: Agonist activity at human alpha2c-AR expressed in CHO cells assessed as rate of acidification after 240 mins by cytosensor microphysiometric analysis; format: cell-based
T1 sequence (P18825 whole entry): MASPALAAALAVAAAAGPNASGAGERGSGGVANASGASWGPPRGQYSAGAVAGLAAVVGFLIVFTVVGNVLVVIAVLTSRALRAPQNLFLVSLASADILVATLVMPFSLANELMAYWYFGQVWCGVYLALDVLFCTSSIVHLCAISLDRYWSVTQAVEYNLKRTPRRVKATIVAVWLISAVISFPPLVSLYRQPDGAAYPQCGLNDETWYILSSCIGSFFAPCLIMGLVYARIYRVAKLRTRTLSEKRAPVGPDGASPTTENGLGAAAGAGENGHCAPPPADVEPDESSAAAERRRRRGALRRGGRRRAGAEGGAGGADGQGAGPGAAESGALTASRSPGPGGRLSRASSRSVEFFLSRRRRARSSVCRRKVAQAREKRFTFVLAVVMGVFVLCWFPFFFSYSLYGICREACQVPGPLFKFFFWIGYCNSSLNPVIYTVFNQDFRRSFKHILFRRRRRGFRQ
How it was run: (§3)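 Functional assay in CHO cells stably expressing a single human α2-AR subtype (α2A, α2B or α2C), read on a Cytosensor microphysiometer. Outputs are pEC50, intrinsic activity and, for antagonism, pKb. Intrinsic activity is expressed as a fraction of the full agonist (−)-noradrenaline, set at 1. Values are mean ± SEM of 3–5 separate experiments.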

[7] = Reduction in morphine dependence expression in CD1 mouse assessed as inhibition of naloxone-precipitated rearing frequency at 5 mg/kg, ip administered acutely 15 mins prior to naloxone challenge relative to control; format: functional, organism-based
[8] = biological target: T2, Alpha-2A adrenergic receptor (Homo sapiens) (UniProt P08913); experiment: Antagonist activity at human alpha2a-AR expressed in CHO cells assessed as inhibition of (-)-noradrenaline-induced acidification rate after 240 mins by cytosensor microphysiometric analysis; format: cell-based; how it was run: as §3
T2 sequence (whole entry): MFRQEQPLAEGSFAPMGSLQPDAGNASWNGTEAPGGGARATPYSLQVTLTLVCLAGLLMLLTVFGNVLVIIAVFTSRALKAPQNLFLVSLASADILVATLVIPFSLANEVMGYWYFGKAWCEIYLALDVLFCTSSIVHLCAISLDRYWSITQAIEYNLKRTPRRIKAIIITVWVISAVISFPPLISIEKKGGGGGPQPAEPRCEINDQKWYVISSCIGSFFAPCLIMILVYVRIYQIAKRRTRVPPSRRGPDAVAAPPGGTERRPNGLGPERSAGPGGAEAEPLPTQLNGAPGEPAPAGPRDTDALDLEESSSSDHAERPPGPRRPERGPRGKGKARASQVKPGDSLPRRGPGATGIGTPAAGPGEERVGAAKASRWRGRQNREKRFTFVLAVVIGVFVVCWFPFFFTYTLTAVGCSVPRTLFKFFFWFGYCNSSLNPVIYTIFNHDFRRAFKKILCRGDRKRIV

[9] = Reduction in morphine dependence expression in CD1 mouse assessed as inhibition of naloxone-precipitated teeth chattering frequency at 5 mg/kg, ip administered acutely 15 mins prior to naloxone challenge relative to control; format: functional, organism-based
[10] = system: Mus musculus; experiment: Reduction in morphine dependence acquisition in CD1 mouse assessed as inhibition of naloxone-precipitated jumping at 5 to 10 mg/kg, ip administered 15 mins prior to each morphine challenge relative to control; format: functional; how it was run: as §1
[11] = system: Mus musculus; experiment: Reduction in morphine dependence acquisition in CD1 mouse assessed as inhibition of naloxone-precipitated rearing frequency at 5 to 10 mg/kg, ip administered 15 mins prior to each morphine challenge relative to control; format: functional; how it was run: as §1
[12] = biological target: Nischarin (Rattus norvegicus, UniProt Q4G017); experiment: Displacement of [125I]-p-iodoclonidine from I1 receptor imidazoline binding site in Sprague-Dawley rat kidney cell membranes after 30 mins by liquid scintillation counting; how it was run: as §2
Nischarin, sequence (Q4G017 whole entry): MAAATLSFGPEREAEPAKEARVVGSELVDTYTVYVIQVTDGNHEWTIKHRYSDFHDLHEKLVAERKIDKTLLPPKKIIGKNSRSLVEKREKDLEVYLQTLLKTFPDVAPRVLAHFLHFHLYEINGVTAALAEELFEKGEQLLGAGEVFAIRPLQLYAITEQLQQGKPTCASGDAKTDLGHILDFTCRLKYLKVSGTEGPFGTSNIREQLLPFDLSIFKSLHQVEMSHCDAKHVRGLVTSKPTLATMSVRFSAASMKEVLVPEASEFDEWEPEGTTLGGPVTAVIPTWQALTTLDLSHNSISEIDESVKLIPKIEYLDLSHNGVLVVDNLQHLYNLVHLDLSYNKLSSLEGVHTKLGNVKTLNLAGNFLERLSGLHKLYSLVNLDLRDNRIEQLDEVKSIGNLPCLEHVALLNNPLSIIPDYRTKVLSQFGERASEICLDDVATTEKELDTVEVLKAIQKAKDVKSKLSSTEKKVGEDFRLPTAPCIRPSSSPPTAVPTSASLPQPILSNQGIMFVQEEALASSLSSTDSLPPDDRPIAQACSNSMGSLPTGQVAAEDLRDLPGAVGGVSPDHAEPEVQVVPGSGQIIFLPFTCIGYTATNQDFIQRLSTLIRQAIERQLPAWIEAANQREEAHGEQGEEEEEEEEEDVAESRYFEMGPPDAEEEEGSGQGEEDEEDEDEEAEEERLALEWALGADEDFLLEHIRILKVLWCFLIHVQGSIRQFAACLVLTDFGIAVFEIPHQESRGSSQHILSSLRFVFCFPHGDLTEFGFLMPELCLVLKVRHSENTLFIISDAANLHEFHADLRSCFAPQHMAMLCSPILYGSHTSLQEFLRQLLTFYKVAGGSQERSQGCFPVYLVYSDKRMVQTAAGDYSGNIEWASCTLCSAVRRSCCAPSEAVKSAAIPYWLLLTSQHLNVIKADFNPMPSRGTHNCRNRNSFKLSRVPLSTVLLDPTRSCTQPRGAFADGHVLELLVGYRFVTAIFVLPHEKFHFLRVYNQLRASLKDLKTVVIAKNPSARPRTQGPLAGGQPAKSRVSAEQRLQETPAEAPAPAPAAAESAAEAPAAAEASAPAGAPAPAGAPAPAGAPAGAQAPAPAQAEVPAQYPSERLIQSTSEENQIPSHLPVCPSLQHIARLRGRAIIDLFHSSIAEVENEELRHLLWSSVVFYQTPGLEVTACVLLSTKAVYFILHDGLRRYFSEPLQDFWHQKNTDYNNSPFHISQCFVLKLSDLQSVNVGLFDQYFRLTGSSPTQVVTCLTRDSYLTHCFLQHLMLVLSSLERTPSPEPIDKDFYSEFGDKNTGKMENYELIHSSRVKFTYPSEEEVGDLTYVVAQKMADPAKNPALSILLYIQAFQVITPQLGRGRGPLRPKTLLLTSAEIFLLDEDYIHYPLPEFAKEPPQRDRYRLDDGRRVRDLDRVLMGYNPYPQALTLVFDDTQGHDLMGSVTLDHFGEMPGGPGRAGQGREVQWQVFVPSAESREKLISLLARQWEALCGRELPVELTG

[13] = Reduction in morphine dependence expression in CD1 mouse assessed as inhibition of naloxone-precipitated rearing frequency at 10 mg/kg, ip administered acutely 15 mins prior to naloxone challenge relative to control; format: functional, organism-based
[14] = Reduction in morphine dependence expression in CD1 mouse assessed as inhibition of naloxone-precipitated forepaw tremor frequency at 10 mg/kg, ip administered acutely 15 mins prior to naloxone challenge relative to control; format: functional, organism-based

With Cc1ccccc1NCC1=NCCN1 the inhibition [1] was 98%, the inhibition [2] was 86% and the “inhibition (INH)” value [3] was 80%. It also gave an inhibition [4] of 93%, a pKi [5] of 8.06 and an EC50 [6] of 21.9 nM. For the same molecule, the inhibition [7] was 86%, the pKb [8] was 7.58 and the inhibition [9] was 86%. For the same molecule, the “inhibition (INH)” value [10] was 80%, the “inhibition (INH)” value [11] was 80% and the Ki [12] was 2 nM. It also gave an inhibition [13] of 93% and an inhibition [14] of 93%.
